According to ChEMBL document CHEMBL5712896, “Targeting EHMT2 reverses EGFR-TKI resistance in NSCLC by epigenetically regulating the PTEN/AKT signaling pathway” (2018):
Active and inactive are the calls of the source. The rule behind the calls is not given here.

Tests used:
HCC827ER [1] = assay: Induction of apoptosis in human HCC827ER cells assessed as increased cleaved-PARP expression at 10 uM measured by Western blot analysis; format: functional, cell-based
Summary of the method: (§1)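 Resistant PC9/ER and HCC827/ER cells treated with 10 μM epigenetic inhibitor (DMSO control). Cleaved PARP detected by western blot on 10–15% SDS-PAGE with ECL, normalized to β-actin.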

PC-9/ER [2] = assay: Induction of apoptosis in human PC-9/ER cells assessed as increased cleaved-PARP expression at 10 uM measured by Western blot analysis; format: functional, cell-based; summary of the method: as §1
PC-9/ER [3] = assay: Antitumor activity against human PC-9/ER cells xenografted in SCID mouse assessed as inhibition of tumor growth at 2.5 mg/kg, ip bid for 3 weeks; format: functional, organism-based
Summary of the method: (§2)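 Male SCID mice, 7–8 weeks old, injected s.c. in the right flank with 5 × 10^6 PC9/ER cells in PBS. At an average tumor volume of 50 mm3, randomized into groups of n = 6: saline, UNC0642 2.5 mg/kg bid i.p., Erlotinib 12.5 mg/kg/day i.p., or both. Tumor volume tracked and body weight recorded; tumors weighed after sacrifice at 3 weeks.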

PC-9/ER [4] = assay: Antitumor activity against human PC-9/ER cells xenografted in SCID mouse assessed as reduction of tumor weight at 2.5 mg/kg, ip bid for 3 weeks relative to control; format: functional; parameters: scale not given: the % may be the effect or the level left; summary of the method: as §2
PC-9/ER [5] = assay: Antitumor activity against human PC-9/ER cells xenografted in SCID mouse assessed as reduction of tumor weight at 2.5 mg/kg, ip bid for 3 weeks in presence of erlotinib relative to control; format: functional; parameters: scale not given: the % may be the effect or the level left; summary of the method: as §2
Mus musculus [6] = assay: In vivo inhibition of AKT phosphorylation in human PC-9/ER cells xenografted SCID mouse assessed as reduction of H3K9Me2 expression at 2.5 mg/kg, ip bid for 3 weeks; format: functional, organism-based
Summary of the method: (§3)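 Tumors were excised after 3 weeks from PC9/ER xenografts in SCID mice dosed with UNC0642 (2.5 mg/kg bid i.p.) with or without Erlotinib (12.5 mg/kg/day i.p.), saline as control. Tissue lysates were run on western blot for H3K9Me2, PTEN, p-AKT and AKT, normalized to β-actin or Histone3.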

Mus musculus [7] = assay: In vivo inhibition of AKT phosphorylation in human PC-9/ER cells xenografted SCID mouse assessed as increase in PTEN expression at 2.5 mg/kg, ip bid for 3 weeks; format: functional, organism-based; summary of the method: as §3
PC-9/ER [8] = assay: Antiproliferative activity against human PC-9/ER cells assessed as inhibition of cell growth upto 10 uM incubated for 48 hrs by MTT assay; format: functional, cell-based
Summary of the method: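 PC9/ER cells (made resistant by 3 months in Erlotinib, 0.5–2 μM, RPMI-1640 with 10% FBS) seeded at 8 × 10^4 cells/ml, left overnight, then exposed to 5 or 10 μM inhibitor (DMSO control) for 48 h. MTT (2.5 mg/ml stock) was added for 4 h at 37 °C, formazan dissolved in DMSO, OD read at 570 nm.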

PC-9/ER [9] = assay: Induction of apoptosis in human PC-9/ER cells assessed as viable cells at 10 uM for 48 hrs by annexin V/PI staining based flow cytometric analysis (reference value: 94.2%); format: functional; settings: read-out: Activity
PC-9/ER [10] = assay: Induction of apoptosis in human PC-9/ER cells assessed as early apoptotic cells at 10 uM for 48 hrs by annexin V/PI staining based flow cytometric analysis (reference value: 1.9%); format: functional
PC-9/ER [11] = assay: Induction of apoptosis in human PC-9/ER cells assessed as late apoptotic cells at 10 uM for 48 hrs by annexin V/PI staining based flow cytometric analysis (reference value: 3.8%); format: functional
PC-9/ER [12] = assay: Induction of apoptosis in human PC-9/ER cells assessed as necrotic cells at 10 uM for 48 hrs by annexin V/PI staining based flow cytometric analysis (reference value: 0.1%); format: functional
HCC827ER [13] = assay: Induction of apoptosis in human HCC827ER cells assessed as viable cells at 10 uM for 48 hrs by annexin V/PI staining based flow cytometric analysis (reference value: 94.4%); format: functional; settings: read-out: Activity
HCC827ER [14] = assay: Induction of apoptosis in human HCC827ER cells assessed as early apoptotic cells at 10 uM for 48 hrs by annexin V/PI staining based flow cytometric analysis (reference value: 1.8%); format: functional
HCC827ER [15] = assay: Induction of apoptosis in human HCC827ER cells assessed as late apoptotic cells at 10 uM for 48 hrs by annexin V/PI staining based flow cytometric analysis (reference value: 3.5%); format: functional
HCC827ER [16] = assay: Induction of apoptosis in human HCC827ER cells assessed as necrotic cells at 10 uM for 48 hrs by annexin V/PI staining based flow cytometric analysis (reference value: 0.3%); format: functional
[17] = Upregulation of PTEN mRNA expression level in human PC-9/ER cells assessed as increase in fold change at 10 uM by Western blot analysis; format: functional; settings: in the assay text read “real-time RT-PCR” for “Western blot analysis”
Summary of the method: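 PC9/ER cells were treated with 10 μM UNC0638 or transfected with 20 nM EHMT2 siRNA, with DMSO or scramble siRNA as controls. Total RNA was extracted, reverse transcribed, and PTEN mRNA measured by SYBR Green real-time RT-PCR, normalized to GAPDH and expressed as fold change versus control. PTEN protein was checked separately by western blot against β-actin.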

Structure (SMILES) | Activity (HCC827ER [1]) | Activity (PC-9/ER [2]) | Activity (PC-9/ER [8]) | viability at 10 µM (PC-9/ER [9]) | Activity (PC-9/ER [10]) | Activity (PC-9/ER [11]) | Activity (PC-9/ER [12]) | viability at 10 µM (HCC827ER [13]) | Activity (HCC827ER [14]) | Activity (HCC827ER [15]) | Activity (HCC827ER [16]) | further results
COc1cc2nc(N3CCCC3)nc(NCCCCCN3CCCC3)c2cc1OC | inactive | inactive | – | – | – | – | – | – | – | – | – | –
COc1cc2c(NC3CCN(C(C)C)CC3)nc(N3CCC(F)(F)CC3)nc2cc1OCCCN1CCCC1 | – | – | – | – | – | – | – | – | – | – | – | Activity (PC-9/ER [3]): Active; Activity (PC-9/ER [4]): 37.2%; Activity (PC-9/ER [5]): 68.2%; inhibition (Mus musculus [6]): Active; inhibition (Mus musculus [7]): Active
CC(C)N(C[C@H]1O[C@@H](n2cnc3c(N)ncnc32)[C@H](O)[C@@H]1O)[C@H]1C[C@@H](CCc2nc3cc(C(C)(C)C)ccc3[nH]2)C1 | inactive | inactive | – | – | – | – | – | – | – | – | – | –
O=C(/C=C/c1cccc(S(=O)(=O)Nc2ccccc2)c1)NO [BELINOSTAT] | – | – | Active | 75.8% | 12.8% | 10.5% | 0.9% | 82.3% | 9.4% | 7% | 1.3% | –
COc1cc2c(NC3CCN(C(C)C)CC3)nc(C3CCCCC3)nc2cc1OCCCN1CCCC1 | Active | Active | Active | 38.5% | 40.8% | 20.5% | 0.2% | 41.9% | 43.1% | 15% | 0% | fold change (FC) [17]: 2.5
Cc1cn(CCN2CCN(c3ccccc3-c3cc(C#N)cc(C(=O)NCCCN4CCCC4)c3)CC2)c2ccccc12 | inactive | inactive | – | – | – | – | – | – | – | – | – | –
CC[C@H](C)n1cc(C)c2c(C(=O)NCc3c(C)cc(C)[nH]c3=O)cc(-c3ccc(N4CCNCC4)nc3)cc21 | Active | Active | Active | – | – | – | – | – | – | – | – | –
O=C(O)CCNc1cc(N2CCc3ccccc3CC2)nc(-c2ccccn2)n1 | inactive | inactive | – | – | – | – | – | – | – | – | – | –
Nc1ncn([C@@H]2O[C@H](CO)[C@@H](O)[C@H]2O)c(=O)n1 | Active | Active | Active | – | – | – | – | – | – | – | – | –
Cc1sc2c(c1C)C(c1ccc(Cl)cc1)=N[C@@H](CC(=O)OC(C)(C)C)c1nnc(C)n1-2 | – | – | Active | 89.8% | 4.8% | 5.2% | 0.2% | 63.4% | 26.4% | 10% | 0.2% | –
